In ChEMBL document CHEMBL4014350, “Alkoxyurea-Based Histone Deacetylase Inhibitors Increase Cisplatin Potency in Chemoresistant Cancer Cell Lines” (J Med Chem, 2017):
pIC50: −log10 of the molar value.

Experiments:
[1] = Antiproliferative activity against human Cal27CisR cells measured after 72 hrs by MTT assay; format: functional, cell-based
[2] = Inhibition of HDAC in human Cal27CisR cells using Boc-Lys(epsilon-Ac)-AMC as substrate preincubated for 18 hrs followed by substrate addition measured after 3 hrs by fluorescence assay; format: cell-based
[3] = Inhibition of HDAC in human A2780CisR cells using Boc-Lys(epsilon-Ac)-AMC as substrate preincubated for 18 hrs followed by substrate addition measured after 3 hrs by fluorescence assay; format: cell-based
[4] = Inhibition of HDAC in human A2780 cells using Boc-Lys(epsilon-Ac)-AMC as substrate preincubated for 18 hrs followed by substrate addition measured after 3 hrs by fluorescence assay; format: cell-based
[5] = Inhibition of HDAC in human CAL27 cells using Boc-Lys(epsilon-Ac)-AMC as substrate preincubated for 18 hrs followed by substrate addition measured after 3 hrs by fluorescence assay; format: cell-based; details: CAL-27
CAL-27 [6] = assay: Antiproliferative activity against human CAL27 cells measured after 72 hrs by MTT assay; format: functional, cell-based; details: CAL-27, 72 h
A2780cisR = assay: Antiproliferative activity against human A2780cisR cells measured after 72 hrs by MTT assay; format: functional, cell-based
A2780 = assay: Antiproliferative activity against human A2780 cells measured after 72 hrs by MTT assay; format: functional, cell-based; details: A2780, 72 h
Homo sapiens = organism: Homo sapiens; assay: Selectivity ratio of IC50 for HDAC in human A2780 cells to IC50 for HDAC in human A2780CisR cells; format: cell-based
Histone deacetylase 4 = Histone deacetylase 4 (Homo sapiens, UniProt P56524); assay: Inhibition of recombinant human N-terminal GST-tagged/C-terminal His-tagged HDAC4 expressed in insect cells using Boc-K(Ac)-AMC as substrate by fluorescence assay
Sequence of Histone deacetylase 4 (P56524 whole entry): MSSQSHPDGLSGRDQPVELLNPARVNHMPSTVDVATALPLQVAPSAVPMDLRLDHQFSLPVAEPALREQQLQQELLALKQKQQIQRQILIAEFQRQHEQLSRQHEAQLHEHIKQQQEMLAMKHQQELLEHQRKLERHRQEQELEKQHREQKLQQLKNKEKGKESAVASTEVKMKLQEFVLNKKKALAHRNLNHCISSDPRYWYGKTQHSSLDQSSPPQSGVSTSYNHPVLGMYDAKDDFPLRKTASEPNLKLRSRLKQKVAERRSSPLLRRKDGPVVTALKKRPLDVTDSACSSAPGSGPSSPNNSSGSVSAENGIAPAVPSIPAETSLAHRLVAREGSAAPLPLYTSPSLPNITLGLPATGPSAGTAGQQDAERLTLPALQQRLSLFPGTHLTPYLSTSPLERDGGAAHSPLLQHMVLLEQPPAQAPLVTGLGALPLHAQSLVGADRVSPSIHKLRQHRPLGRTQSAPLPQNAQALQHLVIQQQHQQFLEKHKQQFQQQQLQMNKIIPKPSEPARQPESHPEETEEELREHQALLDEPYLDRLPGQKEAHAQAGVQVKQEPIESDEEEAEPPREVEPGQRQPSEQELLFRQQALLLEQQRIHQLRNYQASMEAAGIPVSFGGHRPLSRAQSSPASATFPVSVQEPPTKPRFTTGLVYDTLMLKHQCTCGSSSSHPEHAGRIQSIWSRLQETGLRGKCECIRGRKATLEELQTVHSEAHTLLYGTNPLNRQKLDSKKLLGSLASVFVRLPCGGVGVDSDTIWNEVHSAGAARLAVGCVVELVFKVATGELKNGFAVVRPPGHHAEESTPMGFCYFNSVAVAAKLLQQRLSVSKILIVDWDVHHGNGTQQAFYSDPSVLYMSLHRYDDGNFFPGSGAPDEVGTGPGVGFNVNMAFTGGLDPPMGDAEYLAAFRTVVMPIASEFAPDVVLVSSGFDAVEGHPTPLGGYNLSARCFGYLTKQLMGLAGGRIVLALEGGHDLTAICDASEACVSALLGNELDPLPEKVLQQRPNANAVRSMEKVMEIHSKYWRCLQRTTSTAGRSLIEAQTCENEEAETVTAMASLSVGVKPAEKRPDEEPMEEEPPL

[7] = target: T1, Protein deacetylase HDAC6 (Homo sapiens, UniProt Q9UBN7); assay: Inhibition of full length human recombinant N-terminal GST-tagged HDAC6 expressed in baculovirus infected sf9 cells Z-(Ac)Lys-AMC as substrate measured after 90 mins by fluorescence assay
T1 sequence (Q9UBN7 whole entry): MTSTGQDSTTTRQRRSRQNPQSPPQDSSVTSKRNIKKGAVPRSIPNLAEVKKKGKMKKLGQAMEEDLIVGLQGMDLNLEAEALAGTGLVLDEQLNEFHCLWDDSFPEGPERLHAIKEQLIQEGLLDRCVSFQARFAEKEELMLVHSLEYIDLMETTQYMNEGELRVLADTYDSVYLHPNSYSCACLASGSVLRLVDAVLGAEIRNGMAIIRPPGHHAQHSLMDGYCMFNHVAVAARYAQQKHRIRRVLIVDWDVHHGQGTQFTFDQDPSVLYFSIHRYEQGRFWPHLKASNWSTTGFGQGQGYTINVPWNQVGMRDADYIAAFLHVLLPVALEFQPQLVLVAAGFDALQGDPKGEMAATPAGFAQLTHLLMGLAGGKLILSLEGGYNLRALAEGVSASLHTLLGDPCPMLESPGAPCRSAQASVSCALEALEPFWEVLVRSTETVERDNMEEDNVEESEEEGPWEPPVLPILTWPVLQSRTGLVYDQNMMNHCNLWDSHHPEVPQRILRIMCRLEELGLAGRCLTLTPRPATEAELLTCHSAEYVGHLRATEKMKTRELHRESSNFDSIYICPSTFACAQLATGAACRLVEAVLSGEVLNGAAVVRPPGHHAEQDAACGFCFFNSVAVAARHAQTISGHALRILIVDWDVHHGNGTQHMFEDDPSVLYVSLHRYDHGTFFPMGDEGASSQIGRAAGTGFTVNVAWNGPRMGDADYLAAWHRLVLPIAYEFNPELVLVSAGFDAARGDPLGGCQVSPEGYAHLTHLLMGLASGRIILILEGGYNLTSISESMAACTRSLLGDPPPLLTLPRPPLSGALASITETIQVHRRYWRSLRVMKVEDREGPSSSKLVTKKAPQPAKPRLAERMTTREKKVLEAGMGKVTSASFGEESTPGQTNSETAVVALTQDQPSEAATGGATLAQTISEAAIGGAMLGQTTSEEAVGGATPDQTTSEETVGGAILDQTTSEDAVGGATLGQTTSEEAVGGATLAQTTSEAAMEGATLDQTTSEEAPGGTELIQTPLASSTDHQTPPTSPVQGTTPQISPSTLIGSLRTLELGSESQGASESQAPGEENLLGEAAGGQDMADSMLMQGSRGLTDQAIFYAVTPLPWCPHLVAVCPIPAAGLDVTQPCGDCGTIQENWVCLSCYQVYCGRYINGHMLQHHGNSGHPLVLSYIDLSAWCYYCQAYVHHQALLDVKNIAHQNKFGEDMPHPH

Histone deacetylase 1 = Histone deacetylase 1 (Homo sapiens, UniProt Q13547); assay: Inhibition of recombinant full length human C-terminal FLAG/His-tagged HDAC1 expressed in baculovirus infected sf9 cells using Z-(Ac)Lys-AMC as substrate measured after 90 mins by fluorescence assay
Sequence of Histone deacetylase 1 (Q13547 whole entry): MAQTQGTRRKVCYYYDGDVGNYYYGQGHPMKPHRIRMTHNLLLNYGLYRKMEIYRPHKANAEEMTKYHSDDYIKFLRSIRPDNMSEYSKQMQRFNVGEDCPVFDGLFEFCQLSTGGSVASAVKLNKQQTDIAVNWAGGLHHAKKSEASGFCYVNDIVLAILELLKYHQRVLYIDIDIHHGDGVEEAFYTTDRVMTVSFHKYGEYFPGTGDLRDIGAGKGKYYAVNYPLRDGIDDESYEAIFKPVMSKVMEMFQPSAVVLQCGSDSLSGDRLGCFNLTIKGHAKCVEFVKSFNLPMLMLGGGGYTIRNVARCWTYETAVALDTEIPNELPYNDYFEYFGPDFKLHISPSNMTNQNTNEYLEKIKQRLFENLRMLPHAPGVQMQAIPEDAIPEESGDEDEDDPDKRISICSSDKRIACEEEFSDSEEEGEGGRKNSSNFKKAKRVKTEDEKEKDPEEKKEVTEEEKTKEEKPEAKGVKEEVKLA

Histone deacetylase 8 = target: T2, Histone deacetylase 8 (Homo sapiens, UniProt Q9BY41); assay: Inhibition of human HDAC8 using Z-L-Lys(epsilon-trifluoroacetyl)-AMC as substrate measured after 90 mins by fluorescence assay
T2 sequence (Q9BY41 whole entry): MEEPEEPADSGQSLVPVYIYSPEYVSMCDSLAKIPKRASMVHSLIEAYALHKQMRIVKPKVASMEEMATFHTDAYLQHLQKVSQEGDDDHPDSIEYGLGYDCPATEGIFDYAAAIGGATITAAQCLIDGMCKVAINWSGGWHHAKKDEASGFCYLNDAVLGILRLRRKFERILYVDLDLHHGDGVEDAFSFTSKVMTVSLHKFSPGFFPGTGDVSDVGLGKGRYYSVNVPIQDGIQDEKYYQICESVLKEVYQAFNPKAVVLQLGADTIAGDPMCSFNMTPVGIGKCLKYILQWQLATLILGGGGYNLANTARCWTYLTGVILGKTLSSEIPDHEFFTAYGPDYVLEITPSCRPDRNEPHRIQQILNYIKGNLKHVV

CAL-27 [8] = assay: Potentiation of cisplatin-induced cytotoxicity against human CAL27 cells assessed as decrease in cell viability at 10 uM preincubated for 48 hrs followed by cisplatin treatment measured after 72 hrs by MTT assay relative to cisplatin alone; format: functional
Procedure, shortened: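 Cells were preincubated 48 h with HDAC inhibitor, then cisplatin was added over a concentration range for 72 h, with MTT read-out. Shift factor is cisplatin-alone IC50 divided by combination IC50. Data are mean ± SEM of pooled data from at least three independent experiments, each in triplicate. Significance was by t test (p < 0.05).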

With `O=C(CCCCCONC(=O)Nc1cccc2ccccc12)NO` as the molecule, how does the pIC50 [1] read?
Its pIC50 is 5.41.

What about the pIC50 [2] of the same molecule?
The pIC50 was 6.00.

And the pIC50 [3]?
Its pIC50 is 6.05.

And the pIC50 [4]?
Its pIC50 is 5.96.

What about the pIC50 [5] of the same molecule?
Its pIC50 is 5.96.

What about the pIC50 (CAL-27 [6]) of the same molecule?
The pIC50 was 5.80.

What about the pIC50 (A2780cisR) of the same molecule?
Its pIC50 is 5.10.

With `O=C(CCCCCCC(=O)Nc1ccccc1)NO` [VORINOSTAT] as the molecule, how does the pIC50 [4] read?
Its pIC50 is 5.77.

Which results are given for `Cc1ccc2cccc(NC(=O)NOCCCCCC(=O)NO)c2n1`?
pIC50 [1]: 5.33; pIC50 [2]: 5.55; pIC50 [3]: 5.77; pIC50 [4]: 5.48; pIC50 [5]: 5.47; pIC50 (CAL-27 [6]): 5.66; pIC50 (A2780): 5.37; Ratio IC50 (Homo sapiens): 2 to 3.4; pIC50 (A2780cisR): 5.89

With `O=C(CCCCCONC(=O)Nc1cnc2ccccc2c1)NO` as the molecule, how does the pIC50 (Histone deacetylase 4) read?
Its pIC50 is under 5.00.

What about the pIC50 [1] of the same molecule?
Its pIC50 is 5.27.

What about the pIC50 [7] of the same molecule?
Its pIC50 is 7.29.

And the pIC50 (Histone deacetylase 1)?
The pIC50 was 6.72.

What about the pIC50 (Histone deacetylase 8) of the same molecule?
The pIC50 was 4.95.

What about the pIC50 [2] of the same molecule?
Its pIC50 is 5.89.

What about the pIC50 [3] of the same molecule?
Its pIC50 is 6.05.

And the pIC50 [4]?
Its pIC50 is 5.96.

And the pIC50 [5]?
The pIC50 was 5.89.

What about the pIC50 (CAL-27 [6]) of the same molecule?
Its pIC50 is 5.52.

And the pIC50 (A2780cisR)?
Its pIC50 is 4.94.

With `O=C(CCCCCONC(=O)Nc1cccc2cccnc12)NO` as the molecule, how does the pIC50 [1] read?
Its pIC50 is 5.66.

And the pIC50 [2]?
The pIC50 was 6.05.

And the pIC50 [3]?
Its pIC50 is 6.05.

And the pIC50 [4]?
Its pIC50 is 5.68.

And the pIC50 [5]?
The pIC50 was 6.05.

And the pIC50 (CAL-27 [6])?
The pIC50 was 5.96.

And the pIC50 (A2780)?
The pIC50 was 5.52.

And the Ratio IC50 (Homo sapiens)?
Its Ratio IC50 is 2 to 3.4.

What about the pIC50 (A2780cisR) of the same molecule?
The pIC50 was 6.00.

What does the source list for `CN(O)C(=O)CCCCCONC(=O)Nc1cccc2ccccc12`?
pIC50 [1]: 4.18; pIC50 [2]: 3.69; pIC50 [5]: 3.72; pIC50 (CAL-27 [6]): 4.36; pIC50 (A2780): 4.33; pIC50 (A2780cisR): 4.35

With `O=C(CCCCCONC(=O)Nc1ccc2ccccc2c1)NO` as the molecule, how does the pIC50 [1] read?
The pIC50 was 5.64.

What about the pIC50 [2] of the same molecule?
Its pIC50 is 6.00.

And the pIC50 [3]?
Its pIC50 is 5.80.

What about the pIC50 [4] of the same molecule?
Its pIC50 is 5.29.

And the pIC50 [5]?
Its pIC50 is 6.00.

What about the pIC50 (CAL-27 [6]) of the same molecule?
The pIC50 was 5.77.

And the pIC50 (A2780)?
The pIC50 was 5.85.

And the Ratio IC50 (Homo sapiens)?
The Ratio IC50 was 2 to 3.4.

And the pIC50 (A2780cisR)?
The pIC50 was 5.80.

Which results are given for `COc1cc(NC(=O)NOCCCCCC(=O)NO)c2nc(OC(C)C)cc(C)c2c1Oc1cccc(C(F)(F)F)c1`?
pIC50 [1]: 5.54; pIC50 [2]: 4.25; pIC50 [4]: 3.83; pIC50 [5]: 3.97; pIC50 (CAL-27 [6]): 5.41; pIC50 (A2780): 5.77; pIC50 (A2780cisR): 5.44

Which results are given for `O=C(CCCCCONC(=O)Nc1ccc2ncccc2c1)NO`?
pIC50 [1]: 5.12; pIC50 [2]: 5.96; pIC50 [3]: 5.70; pIC50 [4]: 5.62; pIC50 [5]: 5.85; pIC50 (CAL-27 [6]): 5.24; pIC50 (A2780): 4.56; pIC50 (A2780cisR): 4.98

Which “fold change (FC)” value (CAL-27 [8]) does the source give for `CN1CCc2c(c3ccccc3n2Cc2ccc(C(=O)NO)cc2)C1` [TUBASTATIN A] here?
Its value is 1.1.

And the pIC50 [1]?
Its pIC50 is 4.97.

What about the pIC50 [2] of the same molecule?
The pIC50 was 4.92.

And the pIC50 [5]?
Its pIC50 is 4.79.

What about the pIC50 (CAL-27 [6]) of the same molecule?
The pIC50 was 5.34.
